The source made the active and inactive calls. The rule behind the calls is not given here.
Columns and labels:
SGC-7901 [1] = test: Antiproliferative activity against human SGC7901 cells assessed as reduction in cell growth incubated for 72 hrs by MTT assay; type: functional, cell-based; conditions: SGC-7901, 72 h
SGC-7901 [2] = test: Cell cycle arrest in human SGC7901 cells assessed as accumulation of G2/M cell population at 26 nM incubated for 12 hrs by flow cytometry analysis (reference value: 24.47%); type: functional
Tubulin (Sus scrofa) [3] = target: T1, Tubulin (Sus scrofa) (UniProt P02554+P02550); test: Inhibition of porcine brain tubulin polymerization at 12.5 to 100 uM measured at 1 min intervals for 80 mins by fluorimetry
SGC-7901 [4] = test: Induction of morphological changes in human SGC7901 cells assessed as formation of multinucleated cells at 26 nM incubated for 24 hrs by immunofluorescence assay; type: functional, cell-based
How it was run: (§1)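 SGC-7901 cells were exposed to compound at 26 or 36 nM for 24 h, then immunostained. Microtubules and unassembled tubulin were stained green and nuclei blue. Microtubule network and cell morphology were examined by fluorescence imaging.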

SGC-7901 [5] = test: Induction of morphological changes in human SGC7901 cells assessed as destruction of cytoskeleton at 26 nM incubated for 24 hrs by immunofluorescence assay; type: functional, cell-based; how it was run: as §1
Tubulin (Sus scrofa) [6] = target: T1, Tubulin (Sus scrofa); test: Inhibition of porcine brain tubulin polymerization measured at 1 min intervals for 80 mins by fluorimetry
A549 = test: Antiproliferative activity against human A549 cells assessed as reduction in cell growth incubated for 72 hrs by MTT assay; type: functional, cell-based; conditions: A549, 72 h
L929 = test: Cytotoxicity against mouse L929 cells assessed as reduction in cell growth incubated for 72 hrs by MTT assay; type: cell-based; conditions: L929, 72 h
HeLa = test: Antiproliferative activity against human HeLa cells assessed as reduction in cell growth incubated for 72 hrs by MTT assay; type: functional, cell-based
SGC-7901 [7] = test: Induction of morphological changes in human SGC7901 cells assessed as cell rounding at 26 nM incubated for 24 hrs by immunofluorescence assay; type: functional, cell-based; how it was run: as §1
Tubulin (Sus scrofa) [8] = target: T1, Tubulin (Sus scrofa); test: Inhibition of porcine brain tubulin polymerization at 10 uM measured at 1 min intervals for 80 mins by fluorimetry
SGC-7901 [9] = test: Cell cycle arrest in human SGC7901 cells assessed as increase of G2/M cell population at 36 nM incubated for 0 to 72 hrs by flow cytometry analysis; type: functional, cell-based
SGC-7901 [10] = test: Induction of multinucleated cell formation in human SGC7901 cells at 36 nM incubated for 0 to 72 hrs by flow cytometry analysis; type: functional, cell-based
SGC-7901 [11] = test: Induction of morphological changes in human SGC7901 cells assessed as formation of multinucleated cells at 36 nM incubated for 24 hrs by immunofluorescence assay; type: functional, cell-based; how it was run: as §1
SGC-7901 [12] = test: Cell cycle arrest in human SGC7901 cells assessed as decrease of G1 cell population at 36 nM incubated for 0 to 72 hrs by flow cytometry analysis; type: functional, cell-based
SGC-7901 [13] = test: Induction of morphological changes in human SGC7901 cells assessed as cell rounding at 36 nM incubated for 24 hrs by immunofluorescence assay; type: functional, cell-based; how it was run: as §1
SGC-7901 [14] = test: Induction of morphological changes in human SGC7901 cells assessed as destruction of cytoskeleton at 36 nM incubated for 24 hrs by immunofluorescence assay; type: functional, cell-based; how it was run: as §1

T1 sequence (P02550 whole entry, looked up): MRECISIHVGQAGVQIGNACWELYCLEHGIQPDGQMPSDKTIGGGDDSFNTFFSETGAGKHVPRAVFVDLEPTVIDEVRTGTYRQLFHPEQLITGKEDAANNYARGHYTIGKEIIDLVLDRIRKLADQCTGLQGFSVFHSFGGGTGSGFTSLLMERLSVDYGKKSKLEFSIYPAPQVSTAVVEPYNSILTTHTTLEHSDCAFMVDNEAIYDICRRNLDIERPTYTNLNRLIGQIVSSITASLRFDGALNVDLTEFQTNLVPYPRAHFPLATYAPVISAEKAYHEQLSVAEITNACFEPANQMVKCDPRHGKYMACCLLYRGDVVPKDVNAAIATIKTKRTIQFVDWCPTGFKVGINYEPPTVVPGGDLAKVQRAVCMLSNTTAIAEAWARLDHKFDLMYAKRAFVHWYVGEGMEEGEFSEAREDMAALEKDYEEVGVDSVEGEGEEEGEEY
T1 sequence (P02554 whole entry, looked up): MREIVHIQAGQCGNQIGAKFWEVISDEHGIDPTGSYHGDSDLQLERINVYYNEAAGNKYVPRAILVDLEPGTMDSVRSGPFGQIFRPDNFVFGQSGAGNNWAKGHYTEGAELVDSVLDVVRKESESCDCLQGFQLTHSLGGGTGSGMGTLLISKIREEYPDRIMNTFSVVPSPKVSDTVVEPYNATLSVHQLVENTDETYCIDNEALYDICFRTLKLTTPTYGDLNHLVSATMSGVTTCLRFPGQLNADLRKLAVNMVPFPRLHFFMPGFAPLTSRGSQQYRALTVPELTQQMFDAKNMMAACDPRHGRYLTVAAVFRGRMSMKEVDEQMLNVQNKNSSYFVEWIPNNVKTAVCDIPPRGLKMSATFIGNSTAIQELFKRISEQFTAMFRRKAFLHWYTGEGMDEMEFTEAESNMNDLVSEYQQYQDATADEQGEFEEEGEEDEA

IC50 (SGC-7901 [1]) [µM]	IC50 (A549) [µM]	IC50 (HeLa) [µM]	Structure (SMILES)	other results
0.013	0.082	0.045	COc1cc(-c2n[nH]c3ncc(-c4ccc(C)cc4)cc23)cc(OC)c1OC	Activity (SGC-7901 [2]): 59.62%; inhibition (Tubulin (Sus scrofa) [3]): Active; Activity (SGC-7901 [4]): Active; Activity (SGC-7901 [5]): Active; inhibition (Tubulin (Sus scrofa) [6]): Dose-dependent effect; IC50 (L929): 37.5 µM; Activity (SGC-7901 [7]): Active
0.051	> 30	0.086	COc1cc(-c2n[nH]c3ncc(-c4cccc(C)c4)cc23)cc(OC)c1OC	–
9.51	10.2	4.93	COc1ccc(N)c(-c2cnc3[nH]nc(-c4cc(OC)c(OC)c(OC)c4)c3c2)c1	–
> 30	> 30	> 30	COc1ccc(-c2n[nH]c3ncc(-c4ccc(C)cc4N)cc23)cc1OC	–
3.73	5.36	1.44	COc1ccc(-c2cnc3[nH]nc(-c4cc(OC)c(OC)c(OC)c4)c3c2)c(N)c1	–
0.23	7.83	0.16	COc1cc(-c2n[nH]c3ncc(-c4ccc(C)cc4N)cc23)cc(OC)c1OC	–
6.31	9.25	3.84	CNc1cc(C)ccc1-c1cnc2[nH]nc(-c3cc(OC)c(OC)c(OC)c3)c2c1	–
3.76	4.27	1.67	CNc1cc(F)ccc1-c1cnc2[nH]nc(-c3cc(OC)c(OC)c(OC)c3)c2c1	–
4.37	1.42	2.55	COc1cc(-c2n[nH]c3ncc(-c4ccccc4N)cc23)cc(OC)c1OC	–
0.58	3.24	0.36	COc1cc(-c2n[nH]c3ncc(-c4ccc(Cl)cc4N)cc23)cc(OC)c1OC	–
0.62	4.43	0.38	COc1cc(-c2n[nH]c3ncc(-c4cc(C)ccc4N)cc23)cc(OC)c1OC	–
8.48	14	6.49	CNc1cc(Cl)ccc1-c1cnc2[nH]nc(-c3cc(OC)c(OC)c(OC)c3)c2c1	–
0.4	1.31	0.081	COc1cc(-c2n[nH]c3ncc(-c4ccc(F)cc4N)cc23)cc(OC)c1OC	–
5.52	8.47	2.61	COc1cc(-c2n[nH]c3ncc(-c4ccc(Br)cc4N)cc23)cc(OC)c1OC	–

Continued, molecule first:

Structure (SMILES)	IC50 (SGC-7901 [1]) [µM]	IC50 (A549) [µM]	IC50 (HeLa) [µM]	other results
COc1ccc(-c2n[nH]c3ncc(-c4ccc(C)cc4)cc23)cc1OC	> 30	> 30	> 30	–
COc1ccc(-c2n[nH]c3ncc(-c4ccc(C)cc4)cc23)cc1	> 30	> 30	> 30	–
COc1cc(-c2n[nH]c3ncc(-c4ccc(Cl)cc4)cc23)cc(OC)c1OC	4.82	14.6	0.87	–
COc1ccc(-c2n[nH]c3ncc(-c4ccc(C)cc4N)cc23)cc1	> 30	> 30	> 30	–
COc1cc(-c2n[nH]c3ncc(-c4ccccc4)cc23)cc(OC)c1OC	0.037	0.65	0.057	–
COc1ccc(-c2cnc3[nH]nc(-c4cc(OC)c(OC)c(OC)c4)c3c2)cc1	0.13	> 30	0.28	–
COc1cccc(-c2cnc3[nH]nc(-c4cc(OC)c(OC)c(OC)c4)c3c2)c1	1.91	7.66	0.46	–
COc1cc(-c2n[nH]c3ncc(-c4ccc(F)cc4)cc23)cc(OC)c1OC	2.31	> 30	0.89	–
COc1cc(C(=O)c2csc(-c3ccccc3)n2)cc(OC)c1OC	0.018	–	0.024	inhibition (Tubulin (Sus scrofa) [8]): Active; Activity (SGC-7901 [9]): Active; Activity (SGC-7901 [10]): Active; Activity (SGC-7901 [11]): Active; Activity (SGC-7901 [12]): Active; Activity (SGC-7901 [13]): Active; IC50 (L929): 25.8 µM; Activity (SGC-7901 [14]): Active
COc1cc(-c2n[nH]c3ncc(-c4ccc(Br)cc4)cc23)cc(OC)c1OC	20.2	17.4	10.9	–

— ChEMBL document CHEMBL4390664, “3,5-Diaryl-1H-pyrazolo[3,4-b]pyridines as potent tubulin polymerization inhibitors: Rational design, synthesis and biological evaluation” (Eur J Med Chem, 2019)
